Experimental data from paper PMC6436633 (ChemMedChem, 2018).
Where two headings read alike, the source gives them in different places.

Key:
HuH7 cells = type: cell-based, human
[1] = tested on: P. falciparum Dd2 asexual blood stage parasites; test: P. falciparum Dd2 asexual blood stage inhibition; type: cell-based, Plasmodium falciparum; conditions: read-out: blood stage parasite EC50, dose-response
Procedure, shortened: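 Asexual blood-stage P. falciparum Dd2 cultured with test compound in O-positive human blood for 72 h at 37 °C under 93% N2, 4% CO2, 3% O2, with 0.2% DMSO final. Nuclei then stained with SYBR Green I and fluorescence read. Data normalised to DMSO, with artesunate as positive control.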

PfPK5 [2] = target: T1, PfPK5 (Plasmodium falciparum, UniProt P61075); test: KINOMEscan active-site-directed competition binding assay, PfPK5; conditions: read-out: PfPK5 Kd(app), determined in duplicate, 0–30 μM
T1 sequence (P61075 whole entry): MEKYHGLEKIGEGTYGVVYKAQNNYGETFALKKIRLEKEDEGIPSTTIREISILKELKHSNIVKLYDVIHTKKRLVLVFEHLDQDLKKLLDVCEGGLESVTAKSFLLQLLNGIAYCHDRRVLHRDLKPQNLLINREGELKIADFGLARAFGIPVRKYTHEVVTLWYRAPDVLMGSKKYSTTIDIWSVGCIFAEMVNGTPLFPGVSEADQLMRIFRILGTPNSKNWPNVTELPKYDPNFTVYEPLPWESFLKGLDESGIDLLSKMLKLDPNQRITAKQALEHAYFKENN

PfPK5 [3] = target: T1, PfPK5; conditions: read-out: PfPK5 Kd; cited from earlier work
PfPK5 [4] = target: T1, PfPK5; conditions: read-out: PfPK5 IC50; cited from earlier work

Row | EC50 (HuH7 cells) | EC50 [1] | Kd (PfPK5 [2]) | Structure (SMILES) | Kd (PfPK5 [3]) | IC50 (PfPK5 [4])
1 | 67 µM | 0.14 µM | 0.37 µM | Nc1nc(Nc2ccc(S(N)(=O)=O)cc2)nn1C(=S)Nc1c(F)cccc1F [Compound 1a] | 0.32 µM | 
2 |  |  |  | CC(C)[C@H](CO)Nc1nc(Nc2cccc(Cl)c2)c2ncn(C(C)C)c2n1 [Purvalanol A, purvalanol A] |  | 8 µM
3 |  |  |  | O=C1Nc2ccccc2/C1=C1/Nc2ccccc2/C1=N\O [indirubin-3´-monoxime] |  | 6 µM
